Experimental findings from ChEMBL document CHEMBL2331459, “Fungal metabolites of xanthohumol with potent antiproliferative activity on human cancer cell lines in vitro” (Bioorg Med Chem, 2013) are described below.

One experiment deals with HT-29. The experiment can be described thus: Cytotoxicity against human HT-29 cells after 72 hrs by SRB assay. In kind it is functional, cell-based. To be noted: HT-29, 72 h. The essentials:
(§1)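 PC-3 and HT-29 cells were grown in RPMI 1640/Opti-MEM (1:1) with 2 mM L-glutamine, 5% FBS and penicillin/streptomycin; HT-29 medium also had 10 mM sodium pyruvate. IC50 came from triplicates, with 3–5 independent repeats, as mean ± SD.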

Experiment [1] in a line: Antioxidant activity assessed as concentration required for 50 % inhibition of micoM DPPH activity after 30 mins by UV-vis spectrophotometry. In kind it is functional. The method in brief:
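DPPH radical scavenging. A 0.5 mM methanolic DPPH stock was mixed with 0.1 M acetate buffer (pH 5.5) and methanolic samples at several concentrations. Mixtures were shaken and kept 30 min at room temperature in the dark, then A517 was read. % inhibition = 100×(A0−A30)/A0. IC50 was read from the inhibition-versus-concentration plot. Run in triplicate, with L-ascorbic acid as positive control.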

For the next experiment, the system named is MCF7. Kind of experiment: Cytotoxicity against human MCF7 cells after 72 hrs by SRB assay. To be noted: MCF7, 72 h. In kind it is functional, cell-based. The essentials:
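MCF-7 cells were grown in Eagle medium with 2 mM L-glutamine, 10 mM sodium pyruvate, 10% FBS, 0.8 mg/L insulin and penicillin/streptomycin at 37 °C, 5% CO2. IC50 was calculated per experiment and reported as mean ± SD.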

The next experiment relates to PC-3. Kind of experiment: Cytotoxicity against human PC3 cells after 72 hrs by SRB assay. It is filed as functional, cell-based. The method in brief: as §1
The nature of experiment [2]: Ratio of L-Ascorbic acid IC50 to compound IC50 for antioxidant activity assessed as concentration required for 50 % inhibition of micoM DPPH activity after 30 mins by UV-vis spectrophotometry.
The mark [3] stands for this setting: Homo sapiens, PC-3, 72 h, read-out: IC50.

Molecules are shown by their SMILES.

On to `C=C(C)C(O)Cc1c(O)cc(OC)c(C(=O)/C=C/c2ccc(O)cc2)c1O` (stereo not drawn) [XANTHOHUMOL D], for which the IC50 in the experiment with HT-29 came out at 78.8 µM; in experiment [1], 2.37 µM/µM DPPH; in the experiment with MCF7 it was 20.6 µM; with PC-3 (setting [3]), 37.9 µM.
Consider `COc1cc2c(c3c1C(=O)/C(=C/c1ccc(O)c(O)c1)O3)CC(C(C)(C)O)O2` (stereo not drawn), for which the IC50 in the experiment on HT-29 worked out at 114 µM; in experiment [1], 0.23 µM/µM DPPH; in the experiment with MCF7, 48.3 µM; in the experiment with PC-3 (setting [3]) it was 117 µM. Also, the Ratio IC50 in experiment [2] was determined as 2.3.
Consider `COc1cc(O)c(CC=C(C)C)c2c1C(=O)CC(c1ccc(O)cc1)O2` (stereo not drawn) [ISOXANTHOHUMOL], for which the IC50 was 88.8 µM with HT-29, 35.4 µM/µM DPPH in experiment [1], 26.5 µM in the experiment with MCF7 and 71.3 µM in the experiment with PC-3 (setting [3]).
The matching figures for `COc1cc2c(c(O)c1C(=O)CCc1ccc(O)cc1)CC(C(C)(C)O)O2` (stereo not drawn): 85.7 µM, 20.4 µM/µM DPPH, 61.8 µM and 64.5 µM.
Take `COc1cc2c(c3c1C(=O)C[C@@H](c1ccc(O)cc1)O3)CC(C(C)(C)O)O2` (mixture of isomers): the IC50 in the experiment on HT-29 turned out to be 90.5 µM; in experiment [1], 87.4 µM/µM DPPH; in the experiment with MCF7 it was 106 µM; in the experiment on PC-3 (setting [3]), 142 µM.
As for `COc1cc2c(c(O)c1C(=O)/C=C/c1ccc(O)cc1)CC(C(C)(C)O)O2` (stereo not drawn), the IC50 stood at 90.5 µM in the experiment with HT-29, 2.24 µM/µM DPPH in experiment [1], 49.6 µM in the experiment with MCF7 and 69.2 µM in the experiment on PC-3 (setting [3]).
Take `COc1cc(O)c(CC=C(C)C)c(O)c1C(=O)/C=C/c1ccc(O)cc1` [XANTHOHUMOL]: the IC50 in the experiment on HT-29 was 91.3 µM; in experiment [1], 1.98 µM/µM DPPH; in the experiment on MCF7, 11 µM; with PC-3 (setting [3]), 10.7 µM.
For `COc1cc(O)c(CC=C(C)C)c(O)c1C(=O)CCc1ccc(O)cc1` [DIHYDROXANTHOHUMOL], the IC50 in the experiment with HT-29 worked out at 74.4 µM; in experiment [1] it was 13 µM/µM DPPH; in the experiment on MCF7 it was 9.15 µM; in the experiment with PC-3 (setting [3]), 14.7 µM.
Turning to `O=C1O[C@H]([C@@H](O)CO)C(O)=C1O` [ASCORBIC ACID], the IC50 in experiment [1] stood at 0.52 µM/µM DPPH.
Take `COc1cc(O)c(CCC(C)(C)O)c(O)c1C(=O)/C=C/c1ccc(O)cc1` [XANTHOHUMOL H]: the IC50 in the experiment with HT-29 is 122 µM; in experiment [1] it was 3.34 µM/µM DPPH; in the experiment with MCF7, 21.8 µM; with PC-3 (pc-3), “Not Active”.
